Arr AP2 block – inhibitors of beta-arrestin/AP2 binding, primary screen, biochemical, GPCR trafficking, flow cytometry. inhibition, % at 10 µM. FITC-arrestin peptide / GST-AP2 beads; AP2 beta2 appendage carries R879A mutation. 0.31% of 340,000 active. beta-arrestin 1 C-terminal peptide binding to AP2 beta2-adaptin appendage (human). AID 504490, 2011;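 active = inhibition above a set limit, near 3 SD of compounds lacking own fluorescence, cut at about 54% in these data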
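Material – GST-tagged AP2 beta2-adaptin appendage (R879A) on 4 µm glutathione beads · Probe or stimulus – fluorescein-tagged arrestin peptide at 50 nM final · Timing – 12 min plus 1 h, RT · Detection – bead flow cytometry, FITC channel · Read-out basis – inhibition as reduced fluorescein signal on beads, percent · Medium – PBS plus Tween 20 (0.05%) and BSA (0.1%)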
FAS-TE inh – FAS thioesterase domain inhibitors, primary screen, biochemical, fluorescence intensity, uHTS. inhibition, % at 15 µM. 0.67% of 360,000 active. Fatty acid synthase (Homo sapiens), P49327. AID 602261, 2012. recombinant FAS-TE, OMFH fluorogenic substrate, fluorescence endpoint;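 active = compounds whose normalised, plate-corrected inhibition of enzyme fluorescence in the single-dose primary screen is 50% or more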
ADAM17 inh – ADAM17 inhibitors, primary screen, biochemical, QFRET; Disintegrin and metalloproteinase domain-containing protein 17 (Homo sapiens), P78536; recombinant ADAM17, EDANS/DABCYL FRET peptide cleavage; inhibition, % at 6.95 µM; 0.83% of 370,000 active; AID 720648, 2013;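 active = inhibition above the mean of compounds lying between control limits plus 3 SD, set per campaign, cut at about 8.5% in these data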
ADAM10 inh – human ADAM10 inhibitors, primary screen, biochemical, QFRET, HTS; recombinant ADAM10, EDANS/DABCYL FRET peptide cleavage, 3 h; inhibition, % at 7 µM; 0.62% of 370,000 active;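 active = inhibition above a per-campaign cutoff equal to the mean of compounds falling between control-based bounds plus 3 SD, cut at about 20% in these data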
CaV13 ICDI inh – Disruptors of the CACNA1D IQ motif to Ca2+-dependent inactivation inhibitor domain association, primary screening, Förster resonance energy transfer in intact living …; HEK cells, CFP/YFP FRET ICDI-IQ, plate reader, 10 min; percent FRET-ratio fall versus neutral wells; inhibition, % at 12.3 µM; 0.098% of 340,000 active;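 active = mean replicate inhibition of at least 30% and at least 1% of replicates passing that level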
NRP1-CendR mod – modulators of CendR peptide binding to NRP-1, primary screen, biochemical, fluorescence polarization, uHTS; FAM-RPARPAR peptide binding to NRP-1; inhibition, % at 25 µM; 0.85% of 360,000 active;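 active = inhibition or corrected inhibition above about 18%, plus a signal ratio from 0.5 to 1.5, limit read from the data, passing the limit was not always enough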
Target sequence (O14786 whole entry, looked up): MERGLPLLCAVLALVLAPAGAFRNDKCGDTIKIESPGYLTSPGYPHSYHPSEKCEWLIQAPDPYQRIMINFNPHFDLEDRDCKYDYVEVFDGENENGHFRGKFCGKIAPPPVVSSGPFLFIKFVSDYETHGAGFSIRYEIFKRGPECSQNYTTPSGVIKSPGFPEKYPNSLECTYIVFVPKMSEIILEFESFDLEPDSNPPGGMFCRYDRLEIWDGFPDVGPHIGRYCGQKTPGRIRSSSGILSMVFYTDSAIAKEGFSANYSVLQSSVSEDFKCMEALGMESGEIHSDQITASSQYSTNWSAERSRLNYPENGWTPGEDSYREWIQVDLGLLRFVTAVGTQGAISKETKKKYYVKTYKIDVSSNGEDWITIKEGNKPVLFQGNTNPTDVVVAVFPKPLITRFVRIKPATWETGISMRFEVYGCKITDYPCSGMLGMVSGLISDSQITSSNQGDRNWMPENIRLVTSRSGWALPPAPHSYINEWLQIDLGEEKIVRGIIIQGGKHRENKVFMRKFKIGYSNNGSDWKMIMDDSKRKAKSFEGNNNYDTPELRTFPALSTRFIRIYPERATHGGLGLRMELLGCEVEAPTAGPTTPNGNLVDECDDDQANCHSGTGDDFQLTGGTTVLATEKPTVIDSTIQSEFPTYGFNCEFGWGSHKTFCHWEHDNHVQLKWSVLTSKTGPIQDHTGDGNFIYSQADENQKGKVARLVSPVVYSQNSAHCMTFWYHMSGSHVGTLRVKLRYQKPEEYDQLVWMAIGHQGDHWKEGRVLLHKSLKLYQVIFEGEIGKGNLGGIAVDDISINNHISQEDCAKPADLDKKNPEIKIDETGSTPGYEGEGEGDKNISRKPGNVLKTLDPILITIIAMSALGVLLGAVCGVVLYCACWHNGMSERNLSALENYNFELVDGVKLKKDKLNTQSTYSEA
ADAM10 confirm – human ADAM10 inhibitors, confirmation, biochemical, QFRET, triplicate | shares compounds with ADAM10 inh | 1% of 2,100 active | inhibition, % at 6.95 µM | ADAM10 QFRET peptide cleavage, EDANS fluorescence;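 active = inhibition above about 20% chosen separately for each screening run, limit read from the data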
ADAM17 counter – ADAM17 inhibitors, counter-screen for ADAM10 exosite inhibitor project, biochemical, QFRET, high throughput | shares compounds with ADAM10 inh | inhibition, % at 6.95 µM | ADAM17 QFRET peptide cleavage, EDANS fluorescence | 0.5% of 2,100 active;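 active = mean triplicate inhibition above the solvent-only control wells' mean plus 3 SD, cut at about 12% in these data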
ADAM10 counter – ADAM10 inhibitors, counter-screen for ADAM17 exosite inhibitor project, biochemical, FRET, human ADAM10; inhibition, % at 6.95 µM; shares compounds with ADAM17 inh; 47% of 2,900 active; recombinant ADAM10, EDANS/DABCYL FRET peptide cleavage, 3 h;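 active = mean inhibition over the triplicate runs exceeds the activity threshold set in the earlier primary screen, cut at about 20% in these data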
ADAM17 confirm – ADAM17 inhibitors, hit retest, confirmation, biochemical, QFRET peptide cleavage. shares compounds with ADAM17 inh. recombinant ADAM17, EDANS/DABCYL QFRET peptide cleavage. inhibition, % at 6.95 µM. 65% of 2,900 active. AID 743257, 2014;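 active = mean inhibition across replicates above the hit cutoff set in the primary screen, cut at about 8.5% in these data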
A number is an active result; - = inactive; . = no result given. This is a sample that favours compounds with a hit; in the whole collection about 2.9% have one here.

SMILES	Arr AP2 block	FAS-TE inh	ADAM17 inh	ADAM10 inh	CaV13 ICDI inh	NRP1-CendR mod	ADAM10 confirm	ADAM17 counter	ADAM10 counter	ADAM17 confirm
CC(O)(c1cccc(F)c1)c1nc(-c2cccc(C(F)(F)F)c2)cs1 (centres undefined)	.	-	11.1	23.2	-	-	-	-	45.4	28.1
COc1ccc(CNC(=O)C2(c3ccc(Cl)cc3)CC2)cc1	-	-	-	20.8	-	-	-	-	.	.
CCCCCCCCN1C(=O)[C@H](CC(=O)NCc2ccc(OC)c(OC)c2)C[C@@]2(C(=O)OC)CC(C)(C)CC=C12	.	.	8.7	23.8	-	-	-	-	32.1	15.1
COc1ccc(S(=O)(=O)N2CCN(CC(=O)c3ccc(O)c(O)c3)CC2)cc1	-	-	-	21.9	-	-	-	-	.	.
COC(=O)[C@@]12C[C@@H](CC(=O)NCc3cccc4ccccc34)C(=O)N(Cc3ccccc3)C1=CCC(C)(C)C2	.	.	-	-	-	-	.	.	.	.
CN(C)c1ccc(C(CNS(=O)(=O)c2ccc(F)c(F)c2)c2c[nH]c3ccccc23)cc1 (centres undefined)	-	-	13.7	40.0	-	-	-	-	54.5	31.2
CCOc1ccc(-c2cccc(NS(=O)(=O)c3ccccc3[N+](=O)[O-])c2)nn1	-	-	-	-	-	-	.	.	.	.
NC(CCC(=O)NC(CS)C(=O)NCC(=O)O)C(=O)O (centres undefined)	-	-	-	-	-	-	.	.	.	.
CCn1nc2cc(C(=O)NCc3cc(C(F)(F)F)cc(C(F)(F)F)c3)ccc2c1OC	-	-	-	-	-	-	.	.	.	.
Cc1ccccc1S(=O)(=O)N(C)C[C@@H]1OCc2ccccc2-c2c(n(C)c3ccccc23)C(=O)N([C@H](C)CO)C[C@@H]1C	.	-	9.7	27	-	-	-	-	32	16
CC(=O)C1(O)CCC2C3CCC4CC(O)CCC4(C)C3C(=O)CC21C (centres undefined)	-	-	-	-	-	-	.	.	.	.
CN(C)CCNC(=O)c1cc2ccccc2oc1=O	-	-	-	-	-	-	.	.	.	.
O=C(NCc1cccs1)c1ccc([N+](=O)[O-])cc1	-	-	-	23.7	-	-	-	-	.	.
Cc1cccc(CN2CCN(C3CN(Cc4ccc(F)cc4)S(=O)(=O)C3)CC2)c1 (centres undefined)	.	-	-	-	.	-	.	.	.	.
COc1ccc(NS(=O)(=O)c2ccc3oc(SCc4ccc(F)cc4)nc3c2)cc1	-	-	11.4	25.3	-	-	-	-	22.2	12.1
Cc1ccccc1-c1cc(C(=O)NCc2ccc(OC(F)(F)F)cc2)n(CC2CC(c3cccnc3)=NO2)n1 (centres undefined)	-	-	10	21	-	-	-	-	25	13
O=S(=O)(N/N=C/c1cn(Cc2ccccc2)c2ccccc12)c1ccccc1	-	-	9.6	24.2	-	-	-	-	35.5	18.7
CC(=O)C(N=Nc1ccccc1)(Sc1nnc(-c2ccccc2)n1-c1ccccc1)C(C)=O	-	-	13.8	26.2	-	-	-	-	-	10.5
COC(=O)c1c(NC(NC(=O)C(C)C)C(Cl)(Cl)Cl)sc2c1CCCC2 (centres undefined)	-	-	10.5	22.1	-	-	-	-	25.8	15.9
Nc1cccc(Oc2c(F)c(F)c(Oc3cccc(N)c3)c(F)c2F)c1	-	-	9.2	23.0	-	-	-	-	40.8	20.4
CC(C)(C)n1cnc2cc(NC(=O)c3cccs3)ccc21	-	-	-	-	-	-	.	.	.	.
COc1cccc(CNC(=O)C2C3C=CC4(CN(Cc5ccccc5)C(=O)C24)O3)c1OC (centres undefined)	.	.	-	-	.	.	.	.	.	.
COc1ccc(NC(=O)c2cc(Br)c(Br)s2)cn1	-	-	-	-	-	-	.	.	.	.
C[C@H](CO)N1C[C@H](C)[C@H](CN(C)Cc2cncnc2)Oc2cc(Br)ccc2S1(=O)=O	.	-	-	-	-	-	.	.	.	.
C(=Cc1cnc2ccccc2n1)c1ccc2c(c1)OCO2	.	-	-	-	-	-	.	.	.	.
SMILES	Arr AP2 block	FAS-TE inh	ADAM17 inh	ADAM10 inh	CaV13 ICDI inh	NRP1-CendR mod	ADAM10 confirm	ADAM17 counter	ADAM10 counter	ADAM17 confirm
COc1ccccc1N(C)S(=O)(=O)c1ccc(C(=O)NNC(=O)c2ccccc2O)cc1	-	-	9.0	22	.	-	-	-	-	12
N=c1c2c(ncn1Cc1ccco1)Oc1ccc3ccccc3c1C2c1ccccc1 (centres undefined)	-	-	11	20	-	-	-	-	-	12
CCCC(C)NC(=O)CC1Oc2ccccc2NC1=O (centres undefined)	.	.	-	-	.	.	.	.	.	.
O=C(NC(NC(=S)Nc1cccc(C(=O)O)c1)C(Cl)(Cl)Cl)OCc1ccccc1 (centres undefined)	-	-	-	-	-	-	.	.	.	.
COc1cccc(OC(=O)c2ccccc2)c1OC(=O)c1ccccc1	-	-	15.2	27.1	-	-	-	-	-	-
COC(=O)c1cnc(Nc2nc(C(N)COCc3ccccc3)cs2)nc1C(F)(F)F (centres undefined)	.	-	-	21.6	-	-	-	-	.	.
COC(=O)c1c(NC(C)=O)sc2c1CCCC2	-	-	-	-	-	-	.	.	.	.
